Test results: article PMC4976638 (Biochemistry, 2016)

Assays:
apoE4 [1] = target: T1, apoE4 (Homo sapiens, UniProt P02649, C130R); assay: Analytical ultracentrifugation sedimentation velocity; settings: 10 μM apoE4, 10 or 20 μM EZ-482, PBS
Procedure, shortened: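 Recombinant apoE4 was expressed in E. coli BL21(DE3) as a His-tagged thioredoxin fusion, cleaved with PreScission protease (leaving N-terminal Gly-Pro), and dialysed into PBS. For sedimentation velocity, 10 μM apoE4 was run with 0, 10 or 20 μM test compound in PBS in a double-sector centerpiece (1.2 cm path), with absorbance at 290 nm recorded in continuous mode.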

apoE4 [2] = target: T1, apoE4; assay: Differential hydrogen-deuterium exchange MS, apoE4; format: binding; settings: 1 μM WT apoE4, 25 μM EZ-482, 25 °C
apoE4 [3] = target: apoE4 (Homo sapiens, UniProt P02649, C130R/S157C); format: binding
Procedure, shortened: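 Alexa488-maleimide labelled the apoE4 S139C mutant after 20 mM DTT reduction (1–2 h, 37 °C), with a 10-fold molar dye excess overnight at 4 °C (>90% labelling). Labelled protein was preincubated 1 h at room temperature, then titrated stepwise with test compound to follow fluorescence decrease. Unlabelled apoE3 was then added. Buffer: 10 mM phosphate pH 7.4, 150 mM NaCl, 1 mM DTT, 1 mM EDTA, 25 °C.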

apoE3 [4] = target: T2, apoE3 (Homo sapiens, UniProt P02649); assay: Quenching of ANS fluorescence, apoE3; format: binding; settings: Apparent dissociation constant Kd, Using ANS, PBS pH 7.4, 25 °C
Procedure, shortened: (§1)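 Unlabelled apoE raises ANS fluorescence. Test compound was titrated stepwise into the apoE–ANS mixture after a 1 h room-temperature protein preincubation, and quenching of ANS fluorescence gave an apparent Kd. Buffer: 10 mM phosphate pH 7.4, 150 mM NaCl, 1 mM DTT, 1 mM EDTA, 25 °C.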

apoE3 [5] = target: T2, apoE3; assay: SYPRO Orange displacement titration, apoE3; format: binding; settings: Apparent dissociation constant Kd, Using SYPRO Orange, PBS pH 7.4, 25 °C
Procedure, shortened: (§2)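 Adding apoE to SYPRO Orange increases its fluorescence and shifts the emission maximum to 575 nm. After a 1 h room-temperature protein preincubation, test compound was titrated stepwise and the decrease in SYPRO Orange fluorescence was fitted for an apparent Kd. Buffer: 10 mM phosphate pH 7.4, 150 mM NaCl, 1 mM DTT, 1 mM EDTA, 25 °C.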

apoE3 [6] = target: T2, apoE3; assay: Differential hydrogen-deuterium exchange MS, apoE3; format: binding
Procedure, shortened: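 ApoE3 stock (10 μM in PBS, 2 mM DTT) was incubated 2 h at 25 °C with test compound […]; controls had 2% DMSO. Exchange ran in D₂O PBS (pD 7.4, 25 °C, 30 s–30 min), with 1 μM apoE and 25 μM compound. Quench used fungal XIII/urea/formic acid on ice, then pepsin digestion, C18 LC and ESI-QTOF MS. Duplicates; 48 h back-exchange correction.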

Solubility in DMSO = format: physicochemical
apoE4 [7] = target: T1, apoE4; assay: SYPRO Orange displacement titration, apoE4; format: binding; settings: Apparent dissociation constant Kd, Using SYPRO Orange, PBS pH 7.4, 25 °C
Procedure, shortened: as §2

apoE4 [8] = target: T1, apoE4; assay: Quenching of ANS fluorescence, apoE4; format: binding
Procedure, shortened: as §1

apoE3 [9] = target: apoE3 (Homo sapiens, UniProt P02649, A303C); assay: Fluorescence of TMR-labeled apoE3; format: binding
Procedure, shortened: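 ApoE3 A285C was labelled with TMR maleimide (dye:protein 1:1; native Cys112 possibly also labelled). It was preincubated 1 h at room temperature, then titrated stepwise with test compound while fluorescence was monitored to derive an apparent Kd. Buffer: 20 mM HEPES pH 7.4, 150 mM NaCl, 1 mM DTT, 1 mM EDTA, 25 °C.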

T2 sequence (P02649 19-317): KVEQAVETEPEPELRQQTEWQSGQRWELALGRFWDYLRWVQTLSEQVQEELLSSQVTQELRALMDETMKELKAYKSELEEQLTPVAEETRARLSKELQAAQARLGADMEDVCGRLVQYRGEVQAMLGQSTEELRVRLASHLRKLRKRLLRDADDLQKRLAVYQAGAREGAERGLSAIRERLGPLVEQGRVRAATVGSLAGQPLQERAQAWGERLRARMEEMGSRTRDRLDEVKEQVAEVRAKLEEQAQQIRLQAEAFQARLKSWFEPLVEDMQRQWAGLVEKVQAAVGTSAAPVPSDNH
T1 sequence (P02649 19-317 C130R): as the sequence (P02649 19-317) above, with C112R counted along it
Chain of apoE3 (Homo sapiens, UniProt P02649, A303C) (P02649 19-317 A303C): as the sequence (P02649 19-317) above, with A285C counted along it
Chain of apoE4 (Homo sapiens, UniProt P02649, C130R/S157C) (P02649 19-317 C130R/S157C): as the sequence (P02649 19-317) above, with C112R, S139C counted along it

Effect on distribution of apoE oligomers (apoE4 [1]): essentially unaffected
Kd (apoE4 [3]): 7.5 µM
Kd (apoE3 [4]): 5.6 ± 0.7 µM
Kd (apoE3 [5]): 7.3 ± 0.53 µM
N-terminal allosteric effect by HDX, apoE3 (apoE3 [6]; 1 μM WT apoE3, 25 μM EZ-482, 25 °C): apoE3 N-terminal remained unaffected
Solubility in DMSO (Solubility in DMSO): reasonably soluble in DMSO
Kd (apoE4 [7]): 7.6 ± 0.4 µM
Kd (apoE4 [8]): 7.5 ± 1 µM
Kd (apoE3 [9]): 7 ± 0.35 µM
SMILES: Cn1nc(CC(=O)Nc2cc(S(=O)(=O)Nc3cccc(Cl)c3)ccc2O)c2ccccc2c1=O [EZ-482, N-{5-[(3-chlorophenyl)sulfamoyl]-2-hydroxyphenyl}-2-(3-methyl-4-oxo-3,4-dihydrophthalazin-1-yl)acetamide]
Binding site by HDX protection, apoE4 (apoE4 [2]): Large protection was observed only in the C-terminal domain (229–235/234–243 and 258–265)
Binding site by HDX protection, apoE3 (apoE3 [6]; 1 μM WT apoE3, 25 μM EZ-482 or 1X SYPRO Orange, 25 °C): Large protection was observed only in the C-terminal domain (229–235/234–243 and 258–265)
